Experimental data taken from ChEMBL document CHEMBL3525906, “A comprehensive assessment of repaglinide metabolic pathways: impact of choice of in vitro system and relative enzyme contribution to in vitro clearance” (Drug Metab Dispos, 2012).

Key:
Cytochrome P450 3A5 = Cytochrome P450 3A5 (Homo sapiens, UniProt P20815); assay: Activity of human recombinant CYP3A5 expressed in insect cells assessed as enzyme-mediated 3'-hydroxy repaglinide formation by LC-MS/MS method; assay type: ADME
In short: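 Recombinant P450 (CYP2C8 50, CYP3A4 30, CYP3A5 100; units not given) incubated 10 min at 37°C with repaglinide (8 concentrations, 0.5–150 μM) in 0.1 M phosphate pH 7.4, 10 mM MgCl2, NADPH-regenerating system (1 mM NADP+, isocitrate/isocitrate dehydrogenase). Quenched with ice-cold methanol plus indomethacin internal standard. M1, M2, M4 quantified by LC-MS/MS against authentic standards. Michaelis-Menten fit; mean ± SD, n=3.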

Liver microsome [1] = assay: Unbound intrinsic clearance in human liver microsomes assessed as 3'-hydroxy repaglinide formation measured per mg of protein at 0.5 to 150 uM by LC-MS/MS method; assay type: ADME
In short: (§1)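 Pooled HLM, 0.3 mg/ml, in 0.1 M phosphate pH 7.4 with 10 mM MgCl2 and NADPH regenerating system. Repaglinide at 8 levels, 0.5-150 μM; 37°C, 10 min. Metabolites by LC-MS/MS against authentic standards; fu_inc 0.85. Duplicates on three occasions.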

[2] = Unbound intrinsic clearance in human hepatic S9 fraction assessed as 3'-hydroxy repaglinide formation measured per mg of protein at 0.5 to 150 uM by LC-MS/MS method; assay type: ADME, tissue-based, Liver; conditions: s9, 150 µM
Hepatocyte [3] = assay: Drug metabolism in human hepatocytes assessed as glucuronide formation measured per 10^6 cells at 0.5 to 150 uM by LC-MS/MS method; assay type: ADME, cell-based
Hepatocyte [4] = assay: Drug metabolism in human hepatocytes assessed as 2-despiperidyl-2-amino repaglinide formation measured per 10^6 cells at 0.5 to 150 uM by LC-MS/MS method; assay type: ADME, cell-based
[5] = Drug metabolism in human hepatic S9 fraction assessed as 2-despiperidyl-2-amino repaglinide formation measured per mg of protein at 0.5 to 150 uM by LC-MS/MS method; assay type: ADME, Liver; conditions: s9, 150 µM
Cytochrome P450 2C8 = molecular target: T1, Cytochrome P450 2C8 (Homo sapiens, UniProt P10632); assay: Fraction metabolism via CYP2C8 in human hepatocytes; assay type: ADME, cell-based, Hepatocyte
T1 sequence (P10632 whole entry): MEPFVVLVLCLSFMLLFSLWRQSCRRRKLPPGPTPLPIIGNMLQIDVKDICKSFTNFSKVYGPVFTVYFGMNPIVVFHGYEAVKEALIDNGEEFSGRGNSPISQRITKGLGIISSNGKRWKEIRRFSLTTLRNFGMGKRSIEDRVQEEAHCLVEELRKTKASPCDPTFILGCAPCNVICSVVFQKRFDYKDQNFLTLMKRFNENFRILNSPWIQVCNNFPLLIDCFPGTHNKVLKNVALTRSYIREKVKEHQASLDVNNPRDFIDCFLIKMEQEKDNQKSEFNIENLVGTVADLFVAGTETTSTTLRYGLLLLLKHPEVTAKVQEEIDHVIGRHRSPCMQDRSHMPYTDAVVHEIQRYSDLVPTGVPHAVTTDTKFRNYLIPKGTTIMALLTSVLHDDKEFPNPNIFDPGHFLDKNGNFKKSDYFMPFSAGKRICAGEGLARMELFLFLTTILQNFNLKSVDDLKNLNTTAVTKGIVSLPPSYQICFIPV

Cytochrome P450 3A4 [6] = molecular target: T2, Cytochrome P450 3A4 (Homo sapiens, UniProt P08684); assay: Fraction metabolism via CYP3A4 in human liver microsomes; assay type: ADME
Homo sapiens [7] = species on record: Homo sapiens; assay: Drug metabolism in human patient assessed as fold change in metabolite M2/M1 AUC ratio at 0.25 mg co-treated with telithromycin and montelukast relative to telithromycin and montelukast non-treated patient; assay type: ADME, organism-based; conditions: in vivo
Homo sapiens [8] = species on record: Homo sapiens; assay: Drug metabolism in human patient assessed as fold change in metabolite M2/M4 AUC ratio at 0.25 mg co-treated with atorvastatin relative to atorvastatin non-treated patient; assay type: ADME, organism-based; conditions: in vivo
Homo sapiens [9] = species on record: Homo sapiens; assay: Drug metabolism in variable SLCO1B1 genotype containing human patient assessed as fold change in metabolite M2/M4 AUC ratio at 0.25 mg co-treated with gemfibrozil relative to gemfibrozil non-treated patient; assay type: ADME, organism-based; conditions: in vivo
Homo sapiens [10] = species on record: Homo sapiens; assay: Drug metabolism in human patient assessed as fold change in metabolite M2/M4 AUC ratio at 0.25 mg co-treated with telithromycin and montelukast relative to telithromycin and montelukast non-treated patient; assay type: ADME, organism-based; conditions: in vivo
Homo sapiens [11] = species on record: Homo sapiens; assay: Ratio of AUC in human patient at 0.25 mg to AUC in human patient at 0.25 mg co-treated with gemfibrozil; assay type: ADME, organism-based; conditions: in vivo
Homo sapiens [12] = species on record: Homo sapiens; assay: Ratio of AUC in human patient at 0.25 mg to AUC in human patient at 0.25 mg co-treated with atorvastatin; assay type: ADME, organism-based; conditions: in vivo
Homo sapiens [13] = species on record: Homo sapiens; assay: Ratio of AUC in variable SLCO1B1 genotype human patient at 0.25 mg to AUC in variable SLCO1B1 genotype human patient at 0.25 mg co-treated with gemfibrozil; assay type: ADME, organism-based; conditions: in vivo
Homo sapiens [14] = species on record: Homo sapiens; assay: Ratio of AUC in human patient at 0.25 mg to AUC in human patient at 0.25 mg co-treated with clarithromycin; assay type: ADME, organism-based; conditions: in vivo
Homo sapiens [15] = species on record: Homo sapiens; assay: Ratio of AUC in human patient at 0.25 mg to AUC in human patient at 0.25 mg co-treated with cyclosporine; assay type: ADME, organism-based; conditions: in vivo
Homo sapiens [16] = species on record: Homo sapiens; assay: Drug metabolism in human patient assessed as fold change in metabolite M2/M1 AUC ratio at 0.25 mg co-treated with atorvastatin relative to atorvastatin non-treated patient; assay type: ADME, organism-based; conditions: in vivo
Homo sapiens [17] = species on record: Homo sapiens; assay: Drug metabolism in variable SLCO1B1 genotype containing human patient assessed as fold change in metabolite M2/M1 AUC ratio at 0.25 mg co-treated with gemfibrozil relative to gemfibrozil non-treated patient; assay type: ADME, organism-based; conditions: in vivo
Liver microsome [18] = assay: Unbound intrinsic clearance in human liver microsomes assessed as 2-despiperidyl-2-amino repaglinide formation measured per mg of protein at 0.5 to 150 uM by LC-MS/MS method; assay type: ADME; in short: as §1
Cytochrome P450 3A4 [19] = molecular target: T2, Cytochrome P450 3A4; assay: Unbound intrinsic clearance in human recombinant CYP3A4 expressed in insect cells assessed as enzyme-mediated 2-despiperidyl-2-amino repaglinide formation per nanomole of protein at 0.5 to 150 uM by LC-MS/MS method; assay type: ADME
[20] = Drug metabolism in human hepatic S9 fraction assessed as glucuronide formation measured per mg of protein at 0.5 to 150 uM by LC-MS/MS method; assay type: ADME, Liver; conditions: s9, 150 µM
Hepatocyte [21] = assay: Drug metabolism in human hepatocytes assessed as 2-despiperidyl-2-(5-carboxypentylamine) repaglinide formation measured per 10^6 cells at 0.5 to 150 uM by LC-MS/MS method; assay type: ADME, cell-based
Liver microsome [22] = assay: Drug metabolism in human liver microsomes assessed as 2-despiperidyl-2-(5-carboxypentylamine) repaglinide formation measured per mg of protein at 0.5 to 150 uM by LC-MS/MS method; assay type: ADME
Hepatocyte [23] = assay: Unbound intrinsic clearance in human hepatocytes assessed as 2-despiperidyl-2-(5-carboxypentylamine) repaglinide formation measured per 10^6 cells at 0.5 to 150 uM by LC-MS/MS method; assay type: ADME, cell-based
Liver microsome [24] = assay: Unbound intrinsic clearance in human liver microsomes assessed as 2-despiperidyl-2-(5-carboxypentylamine) repaglinide formation measured per mg of protein at 0.5 to 150 uM by LC-MS/MS method; assay type: ADME; in short: as §1
Hepatocyte [25] = assay: Drug metabolism in human hepatocytes assessed as 3'-hydroxy repaglinide formation measured per 10^6 cells at 0.5 to 150 uM by LC-MS/MS method; assay type: ADME, cell-based

T2 sequence (P08684 whole entry): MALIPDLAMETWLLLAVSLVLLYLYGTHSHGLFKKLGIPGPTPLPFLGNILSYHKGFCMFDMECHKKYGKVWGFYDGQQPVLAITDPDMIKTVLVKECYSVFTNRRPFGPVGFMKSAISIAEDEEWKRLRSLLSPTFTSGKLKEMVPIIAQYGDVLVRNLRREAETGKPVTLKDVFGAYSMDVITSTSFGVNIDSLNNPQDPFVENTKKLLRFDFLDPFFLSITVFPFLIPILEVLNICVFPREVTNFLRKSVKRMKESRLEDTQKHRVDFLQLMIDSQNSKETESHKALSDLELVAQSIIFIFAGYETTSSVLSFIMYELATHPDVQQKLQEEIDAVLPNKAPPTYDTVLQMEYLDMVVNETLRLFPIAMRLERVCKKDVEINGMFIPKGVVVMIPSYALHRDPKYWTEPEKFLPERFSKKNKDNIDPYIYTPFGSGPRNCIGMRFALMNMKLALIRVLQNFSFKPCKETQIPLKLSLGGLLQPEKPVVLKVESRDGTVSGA
Chain of Cytochrome P450 3A5 (P20815 whole entry): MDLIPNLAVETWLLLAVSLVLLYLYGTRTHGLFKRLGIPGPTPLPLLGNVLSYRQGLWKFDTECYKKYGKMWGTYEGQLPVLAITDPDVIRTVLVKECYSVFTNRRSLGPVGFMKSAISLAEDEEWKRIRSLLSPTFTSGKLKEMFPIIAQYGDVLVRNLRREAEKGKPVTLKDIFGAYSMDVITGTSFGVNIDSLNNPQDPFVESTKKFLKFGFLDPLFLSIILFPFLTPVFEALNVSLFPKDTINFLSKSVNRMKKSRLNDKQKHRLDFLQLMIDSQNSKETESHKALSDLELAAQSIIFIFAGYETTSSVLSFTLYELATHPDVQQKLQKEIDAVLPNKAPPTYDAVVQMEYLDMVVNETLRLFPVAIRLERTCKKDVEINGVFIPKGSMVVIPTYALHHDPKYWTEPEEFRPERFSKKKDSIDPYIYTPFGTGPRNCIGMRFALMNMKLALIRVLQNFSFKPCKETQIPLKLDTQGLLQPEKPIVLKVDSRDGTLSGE

Compound `CCOc1cc(CC(=O)N[C@@H](CC(C)C)c2ccccc2N2CCCCC2)ccc1C(=O)O` [REPAGLINIDE] has a Km (Cytochrome P450 3A5) of no less than 150 µM, a CL free (Liver microsome [1]) of 18 µL/min/mg and a CL free [2] of 2.7 µL/min/mg. For the same compound, the Vmax (Hepatocyte [3]) was 5.7 pmol/min/10^6cells, the Vmax (Hepatocyte [4]) was 23 pmol/min/10^6cells and the Vmax [5] was 24 pmol/min/mg. For the same compound, the Fm (Cytochrome P450 2C8) was 0.49, the Fm (Cytochrome P450 3A4 [6]) was 0.2 and the “fold change (FC)” value (Homo sapiens [7]) was 4.3. The “fold change (FC)” value (Homo sapiens [8]) was 0.87, the “fold change (FC)” value (Homo sapiens [9]) was 6.4 and the “fold change (FC)” value (Homo sapiens [10]) was 0.82. The Ratio (Homo sapiens [11]) was 8.1, the Ratio (Homo sapiens [12]) was 1.2 and the Ratio (Homo sapiens [13]) was 7.3. The Ratio (Homo sapiens [14]) was 1.4, the Ratio (Homo sapiens [15]) was 2.4 and the “fold change (FC)” value (Homo sapiens [16]) was 1.05. For the same compound, the “fold change (FC)” value (Homo sapiens [17]) was 0.38, the CL free (Liver microsome [18]) was 4.1 µL/min/mg and the CL free (Cytochrome P450 3A4 [19]) was 120 µL/min/nmol. For the same compound, the Vmax [20] was 46 pmol/min/mg, the Vmax (Hepatocyte [21]) was 80 pmol/min/10^6cells and the Vmax (Liver microsome [22]) was 28 pmol/min/mg. The CL free (Hepatocyte [23]) was 3.3 uL/min/10^6cells, the CL free (Liver microsome [24]) was 1.4 µL/min/mg and the Vmax (Hepatocyte [25]) was 28 pmol/min/10^6cells.
